The source of these data is PMC3228886 (Journal of medicinal chemistry, 2011).

In one data set the target is human TLR2 (Homo sapiens, UniProt O60603). Kind of data set: TLR2-specific NF-κB induction reporter gene assay. To be noted: for TLR2-agonistic activity (in words): TLR2-specific reporter gene assay. Type of data set: cell-based. The method in brief: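 HEK-Blue reporter cells carry stably expressed secreted alkaline phosphatase under NF-κB promoters, inducible by TLR2 agonists. Cells were seeded at ~10⁵ cells/mL and grown to confluency, then stimulated for 12 h with serially diluted test compound. Supernatant sAP was read spectrophotometrically at 620 nm using an alkaline phosphatase-specific chromogen in the detection medium. Samples were run in quadruplicate, reported as means with standard deviations.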
Chain of human TLR2 (O60603 21-784): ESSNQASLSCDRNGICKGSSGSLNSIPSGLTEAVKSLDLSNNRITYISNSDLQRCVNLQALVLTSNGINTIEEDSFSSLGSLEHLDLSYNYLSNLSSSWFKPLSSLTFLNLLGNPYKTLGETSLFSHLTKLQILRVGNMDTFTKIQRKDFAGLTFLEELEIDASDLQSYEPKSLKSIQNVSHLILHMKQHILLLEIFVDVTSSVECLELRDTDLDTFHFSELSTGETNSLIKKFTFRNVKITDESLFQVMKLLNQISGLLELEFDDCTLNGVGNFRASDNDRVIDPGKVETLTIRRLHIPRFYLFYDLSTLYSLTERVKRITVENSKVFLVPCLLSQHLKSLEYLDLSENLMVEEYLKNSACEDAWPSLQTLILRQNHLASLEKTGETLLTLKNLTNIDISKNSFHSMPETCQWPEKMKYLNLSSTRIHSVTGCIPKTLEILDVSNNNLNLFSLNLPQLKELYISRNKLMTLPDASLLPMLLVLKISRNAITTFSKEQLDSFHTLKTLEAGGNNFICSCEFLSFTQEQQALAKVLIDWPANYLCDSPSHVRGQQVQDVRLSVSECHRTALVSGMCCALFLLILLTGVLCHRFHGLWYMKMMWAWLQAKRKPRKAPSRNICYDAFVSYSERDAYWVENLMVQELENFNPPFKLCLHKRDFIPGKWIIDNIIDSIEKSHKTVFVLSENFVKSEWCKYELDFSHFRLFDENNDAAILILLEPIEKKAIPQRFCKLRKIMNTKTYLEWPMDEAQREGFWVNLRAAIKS
Chain of human TLR2 (Q9Y2C9 32-796 partner): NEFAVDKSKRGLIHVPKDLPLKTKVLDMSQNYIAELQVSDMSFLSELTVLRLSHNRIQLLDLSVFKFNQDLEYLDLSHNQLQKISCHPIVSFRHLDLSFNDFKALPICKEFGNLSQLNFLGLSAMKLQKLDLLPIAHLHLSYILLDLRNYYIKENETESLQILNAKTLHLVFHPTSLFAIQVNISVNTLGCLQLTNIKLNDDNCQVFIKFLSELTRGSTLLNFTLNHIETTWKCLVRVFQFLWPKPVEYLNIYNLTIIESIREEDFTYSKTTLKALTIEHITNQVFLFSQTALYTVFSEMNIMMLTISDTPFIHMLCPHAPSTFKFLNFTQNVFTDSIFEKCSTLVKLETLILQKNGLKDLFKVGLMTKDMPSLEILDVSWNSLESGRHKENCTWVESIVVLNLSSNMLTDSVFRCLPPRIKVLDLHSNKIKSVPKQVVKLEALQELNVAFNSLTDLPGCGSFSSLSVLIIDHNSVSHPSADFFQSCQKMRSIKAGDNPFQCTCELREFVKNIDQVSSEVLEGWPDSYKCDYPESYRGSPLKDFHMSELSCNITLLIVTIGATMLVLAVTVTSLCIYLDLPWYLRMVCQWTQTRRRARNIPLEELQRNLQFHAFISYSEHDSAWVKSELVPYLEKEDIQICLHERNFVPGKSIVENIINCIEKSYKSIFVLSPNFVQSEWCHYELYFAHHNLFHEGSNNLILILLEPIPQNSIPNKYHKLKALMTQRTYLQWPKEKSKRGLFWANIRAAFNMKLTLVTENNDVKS
On the technique in general: A reporter such as luciferase makes a cellular process visible.

The nature of a further data set: Water solubility. The data set is classed as physicochemical.
A further data set concerns rabbit. As to conditions: rabbit models; cited from earlier work.
The test system of data set [1] is murine models of immunization. To be noted: cited from earlier work.
For a further data set, the system named is human blood. To be noted: ex vivo human blood models; cited from earlier work.

The structures appear in SMILES notation. Where a name gives a salt, the structure may show the parent alone.

On to `CCCCCCCCCCCCCCCC(=O)OC[C@H](CSCCC(=O)N[C@@H](CO)C(=O)OC)OC(=O)CCCCCCCCCCCCCCC` [Compound 74], for which the “TLR2-agonistic activity (in words)” value on human TLR2 is “inactive”.
Take `CCCCC/C=C\C/C=C\CCCCCCCC(=O)OC[C@H](CSC[C@H](N)C(=O)NCC(=O)OC(C)C)OC(=O)CCCCCCC/C=C\C/C=C\CCCCC` [Compound 8]: the Water solubility result in the data set “Water solubility” is on record as “not water-soluble”. On human TLR2, the “TLR2-agonistic activity (in words)” value is listed as “highly active”.
As to `CCOCCOCCOCCCNCC(=O)OC[C@H](CSC[C@H](N)C(=O)N[C@@H](CO)C(=O)O)OC(=O)CNCCCOCCOCCOCC` [Compound 24], on human TLR2, the “TLR2-agonistic activity (in words)” value was “inactive”.
Still for that read-out and setting: next, `CCCCCCCCCCCCCCCC(=O)OC[C@H](CSC[C@H](NC(=O)CC[C@H](N)C(=O)O)C(=O)NCC(=O)OC(C)C)OC(=O)CCCCCCCCCCCCCCC` [Compound 11]: “virtually inactive”; `CCCCCCCCCCCCCCCC(=O)OC[C@H](CSCC[C@H](N)C(=O)N[C@@H](CO)C(=O)O)OC(=O)CCCCCCCCCCCCCCC` [Compound 69]: “inactive”.
`CCCCCCCCCCCCCC(=O)OC[C@H](CSC[C@H](N)C(=O)N[C@@H](CO)C(=O)O)OC(=O)CCCCCCCCCCCCC` [Compound 18]: the “TLR2-agonistic activity (in words)” value at human TLR2 is “lower in activity than the parent PAM2CS compound”.
For `CCCCCCCCCCCCCCCC(=O)O[C@H](CO)CSC[C@H](N)C(=O)N[C@@H](CO)C(=O)O` [Compound 38], the “TLR2-agonistic activity (in words)” value on human TLR2 was “unexpectedly active”.
The same measure, in the same setting: next, `CCCCCCCCCCCCCCCC(=O)OC[C@H](CSC(C)(C)[C@H](N)C(=O)N[C@@H](CO)C(=O)O)OC(=O)CCCCCCCCCCCCCCC` [Compound 64]: “inactive”.
In general, EC50 refers to the concentration at which the effect is half-maximal. Read a high EC50 as lower potency in that assay. Turning to `CCCCCCCCCCCCCCCC(=O)OCCSC[C@H](N)C(=O)N[C@@H](CO)C(=O)OC` [Compound 44, 2-(((R)-2-amino-3-(((S)-3-hydroxy-1-methoxy-1-oxopropan-2-yl)amino)-3-oxopropyl)thio)ethyl palmitate, trifluoroacetate], the Water solubility entry in “Water solubility” is on record as “water-soluble”. On human TLR2, the EC50 was 5.45 nM and the “TLR2-agonistic activity (in words)” value is “quite active”.
As for `CCCCCCCCCCCCCCCCOC(=O)CSC[C@H](N)C(=O)N[C@@H](CO)C(=O)OC` [Compound 50, (S)-methyl 2-((R)-2-amino-3-((2-(hexadecyloxy)-2-oxoethyl)thio)propanamido)-3-hydroxypropanoate, trifluoroacetate], the “TLR2-agonistic activity (in words)” value at human TLR2 is “virtually bereft of activity”.
Turning to `CCCCCCCCCCCCCCCC(=O)OC[C@H](CSC(C)(C)[C@@H](N)C(=O)N[C@@H](CO)C(=O)OC)OC(=O)CCCCCCCCCCCCCCC` [Compound 59], at human TLR2, the “TLR2-agonistic activity (in words)” value is “inactive”.
The same measure, in the same setting: with `CCCCCCCCCCCCCCCC(=O)OC[C@@H](O)CSC[C@H](N)C(=O)N[C@@H](CO)C(=O)O` [Compound 35] the entry was “unexpectedly active”; with `CCCCCCCCCCCCCCCC(=O)OCCCSC[C@H](N)C(=O)N[C@@H](CO)C(=O)OC` [Compound 47, 3-(((R)-2-amino-3-(((S)-3-hydroxy-1-methoxy-1-oxopropan-2-yl)amino)-3-oxopropyl)thio)propyl palmitate, trifluoroacetate], “completely inactive”.
For `CCCCCCCCCCCCCCCCCC(=O)OC[C@H](CSC[C@H](N)C(=O)N[C@@H](CO)C(=O)O)OC(=O)CCCCCCCCCCCCCCCCC` [Compound 19], the “TLR2-agonistic activity (in words)” value on human TLR2 is “lower in activity than the parent PAM2CS compound”.
As to `CCCCCCCCCCCCCCCC(=O)OC[C@H](CSC[C@H](N)C(=O)NCC(=O)OC(C)C)OC(=O)CCCCCCCCCCCCCCC` [Compound 7], the Water solubility result in “Water solubility” is listed as “not water-soluble”. Besides, the “TLR2-agonistic activity (in words)” value at human TLR2 is “highly active”.
As for `CCCCCCCCCCCCCCCCOC(=O)CCSC[C@H](N)C(=O)N[C@@H](CO)C(=O)OC` [Compound 53, (S)-methyl 2-((R)-2-amino-3-((3-(hexadecyloxy)-3-oxopropyl)thio)propanamido)-3-hydroxypropanoate, trifluoroacetate], the “TLR2-agonistic activity (in words)” value on human TLR2 was “virtually bereft of activity”.
As for `CC/C=C\C/C=C\C/C=C\CCCCCCCC(=O)OC[C@H](CSC[C@H](N)C(=O)NCC(=O)OC(C)C)OC(=O)CCCCCCC/C=C\C/C=C\C/C=C\CC` [Compound 9], in the data set “Water solubility”, the Water solubility result is “not water-soluble”. Moreover, the “TLR2-agonistic activity (in words)” value at human TLR2 was “highly active”.
Take `CCCCCCCCCCCCCCCC(=O)OCC(CSC[C@H](N)C(=O)N[C@@H](CO)C(=O)O)OC(=O)CCCCCCCCCCCCCCC` (stereo partly drawn) [PAM2CS, S-[2,3-bis(palmitoyloxy)-(2RS)-propyl]-R-cysteinyl-S-serine]: the “Local reactogenicity and pyrogenicity” value with rabbit is “devoid”. Further, the Adjuvanticity entry in data set [1] is recorded as “potently adjuvantic”. Besides, in the data set with human blood, the Pro-inflammatory activity result is listed as “devoid of any detectable pro-inflammatory activity”.
In the case of `CCCCCCCCCCCC(=O)OC[C@H](CSC[C@H](N)C(=O)N[C@@H](CO)C(=O)O)OC(=O)CCCCCCCCCCC` [Compound 17], the “TLR2-agonistic activity (in words)” value on human TLR2 is listed as “lower in activity than the parent PAM2CS compound”.
